Source: PubChem BioAssay
In the library only some 3.1% were active in any assay of this set; here they are far more common.
Env fusion inh: blocks HIV Env-driven cell-cell fusion. HeLa-JRFL Env/CEM21 cell fusion, luciferase. inhibition, % at 12.3 µM. hit rate 1.1% among 360,000. AID 651610;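 active means mean replicate inhibition score of at least 50 and every replicate individually at or above 50; inconclusive means only one of the two criteria met; inactive means mean below 50 and not all replicates reaching 50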;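 further: 0% = plate neutral controls and 100% = maraviroc near 300 nM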
rRNA inh HTS: inhibitors of bacterial rRNA selective over humanized ribosomes | hit rate 1.6% among 350,000 | GFP signal change (wild-type ribosome), % (concentration not given with the values) | E. coli WT GFP vs humanized-ribosome RFP mutants, fluorescence, 24 h; hits give low values; DMSO median 0, no signal -100 | AID 720706;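 active means significant combined selectivity score with lowered wild-type GFP, culture density cut under 30%, mutant RFP and density less affected; inactive means any of these conditions unmet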
Cneo AK release: causes C. neoformans cell lysis; adenylate kinase release luminescence, 4 h; normalised: neutral wells 0, clomiphene wells 100; lysis activity, % at 15 µM; hit rate 0.2% among 360,000; AID 651654;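 active means mean lysis activity across replicates of at least 80%, whatever share of replicates individually reach that level; inactive means mean lysis activity below 80%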
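Assay system: Cryptococcus neoformans yeast cells / Dosing: single-point compound dose / Timing: 4 h at 37 °C static, read 1 h later / Measured by: luminescence of released adenylate kinase using an AK detection reagent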
miR-122 sensor: inhibitors of miR-122 in Huh7 cells | Huh7 miR-122 Renilla luciferase sensor, 48 h; neutral wells = 0, positive control = 100 | activation (reporter increase), % at 12.5 µM | hit rate 0.3% among 340,000 | AID 602342;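 active means mean replicate activation score at least 90 and every replicate individually at or above 90; inconclusive means only one of the two criteria met; inactive means neither criterion met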;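 further: higher luciferase means less miR-122 activity so hits act as miR-122 inhibitors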
F508del corr: CFTR F508del correction in bronchial cells. CFBE cells, YFP halide quenching; stimulated with forskolin plus potentiator P3; % fluorescence drop versus neutral controls. AID 720511. activity (quench increase), % at 7.58 µM. hit rate 0.36% among 350,000;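 active means mean added fluorescence quench of at least 8% versus neutral control, with both replicates also reaching 8%; inconclusive means only one of the mean or replicate conditions met; inactive means mean below 8% and not both replicates reaching 8%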;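 further: cells transiently co-express mutant CFTR-F508del with the halide-sensitive YFP; corrector assay measuring rescue of mutant channel to the surface after 24 h compound exposure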
INS-1E GSIS act: primary screen for activators of insulin secretion dependent on glucose, INS-1E cells, GLuc reporter luminescence. INS-1E GLuc reporter insulin secretion, 2-3 h. activation, % at 16.6 µM. hit rate 0.61% among 370,000. AID 743287;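 active means lowest replicate activation of at least 40%, so every replicate reaches that level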;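 further: 0% = median of neutral control wells and 100% = median of IBMX positive control wells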
An asterisk follows results filed as active; [ ] = another dose, or the depositor's remark.

COc1ccc(Cc2c(-c3ccc(F)cc3)nc3ccc(C)cn23)c(C)c1 was read as Env fusion inh 13, rRNA inh HTS 9, F508del corr 4 and INS-1E GSIS act -5.
Screening CCC(=O)N1[C@@H](CO)[C@@H](c2ccc(-c3ccc(F)cc3)cc2)C12CN(C(C)=O)C2 returned rRNA inh HTS -2, F508del corr 0 and INS-1E GSIS act -1.
For N=c1sccn1CC(=O)Nc1ccc(S(N)(=O)=O)cc1 the results were Env fusion inh -10, rRNA inh HTS 6, Cneo AK release -2, miR-122 sensor -9, F508del corr 11* and INS-1E GSIS act -8.
For OCc1nnc2c3ccccc3c(-c3ccccc3)nn12 the results were Env fusion inh -30, rRNA inh HTS 9, Cneo AK release 0, miR-122 sensor -7 and INS-1E GSIS act 41*.
`C[C@@H]1CN([C@H](C)CO)C(=O)Cc2cc(NC(=O)Nc3ccc(C(F)(F)F)cc3)ccc2O[C@H]1CN(C)S(C)(=O)=O` gave Env fusion inh 4[16.7 µM], rRNA inh HTS -2, Cneo AK release 67, miR-122 sensor 8[16.7 µM], F508del corr 1 and INS-1E GSIS act 13.
`COc1ccc(N2CCN(c3ccc(N4C(=O)CC(C)C4=O)cc3[N+](=O)[O-])CC2)cc1` (centres undefined) gave Env fusion inh -17, rRNA inh HTS -29*, Cneo AK release -5, miR-122 sensor 3, F508del corr -1 and INS-1E GSIS act -13.
`C[C@H]1CN([C@@H](C)CO)C(=O)c2ccccc2-c2ccccc2CO[C@@H]1CN(C)C(=O)Nc1ccc2c(c1)OCO2` gave rRNA inh HTS -2 and INS-1E GSIS act -7.
For NS(=O)(=O)c1ccc(-n2ncc3c(=O)[nH]c(SCC(=O)Nc4nccs4)nc32)cc1 the results were Env fusion inh -10, rRNA inh HTS 1, Cneo AK release 0, miR-122 sensor -5, F508del corr 8.1* and INS-1E GSIS act -8.
Screening C[C@@H]1CCCCO[C@@H](CN(C)Cc2ccc(C(F)(F)F)cc2)[C@H](C)CN([C@H](C)CO)C(=O)c2cc(NC(=O)CCC(F)(F)F)ccc2O1 returned Env fusion inh 21[16.7 µM], rRNA inh HTS 4, Cneo AK release 10, miR-122 sensor -3[16.7 µM], F508del corr 6 and INS-1E GSIS act -23.
Screening C[C@H]1CCCCO[C@H](CN(C)S(=O)(=O)c2ccccc2)[C@@H](C)CN([C@@H](C)CO)C(=O)c2cc(NC(=O)Nc3ccc(F)cc3)ccc2O1 returned Env fusion inh 31[16.7 µM], rRNA inh HTS 3, Cneo AK release 0, miR-122 sensor 2[16.7 µM], F508del corr -2 and INS-1E GSIS act -5.
`C[C@@H]1CN(C)C(=O)c2cc(N(C)C)ccc2O[C@H]1CN(C)S(C)(=O)=O` gave rRNA inh HTS -1 and INS-1E GSIS act 29.
`CCC(SC1=N/C(=C/c2ccccc2)C(=O)N1c1ccccc1)C(=O)Nc1cc(C)on1` (centres undefined) gave Env fusion inh 3, rRNA inh HTS 4, Cneo AK release 0, miR-122 sensor 341*, F508del corr 1 and INS-1E GSIS act -3.
`COc1ccc(C(=O)N2C[C@H]3[C@@H](c4ccccc42)[C@@H](CO)N3Cc2ccc3c(c2)OCO3)cc1` gave rRNA inh HTS -7, Cneo AK release -1, miR-122 sensor 9[16.7 µM], F508del corr -3 and INS-1E GSIS act -6.
`COc1ccc(OC)c(NC(=O)C2C(C(=O)O)C3(Cl)C(Cl)=C(Cl)C2(Cl)C3(Cl)Cl)c1` (centres undefined) gave Env fusion inh 7, rRNA inh HTS -19*, miR-122 sensor -9 and INS-1E GSIS act -17.
O=C(Nc1cc(F)ccc1F)N1CCCCN2[C@H](C1)[C@@H](c1ccc(-c3ccccc3)cc1)[C@@H]2CO was read as rRNA inh HTS -21, Cneo AK release 1, miR-122 sensor -22[16.7 µM], F508del corr -8 and INS-1E GSIS act -11.
